Laboratory results published in ChEMBL document CHEMBL4229382, “Phenylthiazoles with tert-Butyl side chain: Metabolically stable with anti-biofilm activity” (Eur J Med Chem, 2018).
Converted amounts (≈) assume the structure as drawn. The source made the active and inactive calls. The rule behind the calls is not given here.

Experiments:
[1] = system: Staphylococcus epidermidis; test: Antibacterial activity against methicillin-resistant Staphylococcus epidermidis NRS101 after 18 hrs by broth microdilution assay; assay type: functional; details: NRS101, 18 h
In short: (§1)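 Broth microdilution: inoculum from 0.5 McFarland suspension diluted to about 5 × 10^5 CFU/mL. Media were cation-adjusted Mueller-Hinton broth for staphylococci, brain heart infusion for E. faecium, and tryptone soya broth for E. faecalis, S. pneumoniae and L. monocytogenes.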

Staphylococcus aureus [2] = test: Antibacterial activity against methicillin-resistant Staphylococcus aureus 2658 RCMB after 18 hrs by broth microdilution assay; assay type: functional; in short: as §1
Enterococcus faecalis = test: Antibacterial activity against vancomycin-resistant Enterococcus faecalis ATCC 51299 after 18 hrs by broth microdilution assay; assay type: functional; details: ATCC 51299, 18 h; in short: as §1
Staphylococcus aureus [3] = test: Antibacterial activity against methicillin-sensitive Staphylococcus aureus ATCC 6538 after 18 hrs by broth microdilution assay; assay type: functional; details: ATCC 6538, 18 h; in short: as §1
Staphylococcus aureus [4] = test: Antibacterial activity against methicillin-sensitive Staphylococcus aureus NRS107 after 18 hrs by broth microdilution assay; assay type: functional; details: NRS107, 18 h; in short: as §1
Staphylococcus aureus [5] = test: Antibacterial activity against methicillin-resistant Staphylococcus aureus NRS119 after 18 hrs by broth microdilution assay; assay type: functional; details: NRS119, 18 h; in short: as §1
Staphylococcus aureus [6] = test: Antibacterial activity against methicillin-resistant Staphylococcus aureus NRS123 USA400 after 18 hrs by broth microdilution assay; assay type: functional; details: NRS123 USA400, 18 h; in short: as §1
Staphylococcus aureus [7] = test: Antibacterial activity against methicillin-resistant Staphylococcus aureus NRS384 USA300 after 18 hrs by broth microdilution assay; assay type: functional; details: NRS384 USA300, 18 h; in short: as §1
Staphylococcus aureus [8] = test: Antibacterial activity against methicillin-resistant Staphylococcus aureus NRS385 after 18 hrs by broth microdilution assay; assay type: functional; details: NRS385, 18 h; in short: as §1
Staphylococcus aureus [9] = test: Antibacterial activity against methicillin-resistant Staphylococcus aureus NRS386 after 18 hrs by broth microdilution assay; assay type: functional; details: NRS386, 18 h; in short: as §1
Staphylococcus aureus [10] = test: Antibacterial activity against vancomycin-resistant Staphylococcus aureus VRS10 after 18 hrs by broth microdilution assay; assay type: functional; details: VRS10, 18 h; in short: as §1
Staphylococcus aureus [11] = test: Antibacterial activity against vancomycin-resistant Staphylococcus aureus VRS12 after 18 hrs by broth microdilution assay; assay type: functional; details: VRS12, 18 h; in short: as §1
Enterococcus faecium [12] = test: Antibacterial activity against vancomycin-resistant Enterococcus faecium ATCC 700221 after 18 hrs by broth microdilution assay; assay type: functional; details: ATCC 700221, 18 h; in short: as §1
Listeria monocytogenes [13] = test: Antibacterial activity against Listeria monocytogenes ATCC 19111 after 18 hrs by broth microdilution assay; assay type: functional; details: ATCC 19111, 18 h
Staphylococcus aureus [14] = test: Antibacterial activity against methicillin-resistant Staphylococcus aureus NRS123 USA400 assessed as reduction in bacterial growth after 2 to 4 hrs by time kill assay; assay type: functional, organism-based
In short: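 Samples taken at 0, 2, 4, 6, 8, 12 and 24 h were serially diluted in PBS, plated on TSA and incubated ≥18 h for viable CFU/mL. DMSO was the negative control; two independent experiments.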

Caco-2 = test: Cytotoxicity against human Caco2 cells at 32 ug/ml after 2 hrs by MTS assay; assay type: cell-based; details: caco-2, 2 h
In short: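 Caco-2 cells grown in DMEM with 20% FBS, non-essential amino acids and penicillin-streptomycin, 37 °C, 5% CO2; exposed in triplicate to compounds (16, 32, 64 µg/mL) for 2 h; MTS added, 4 h further incubation, OD490 read; viability as percent of DMSO-treated controls; two independent experiments.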

Staphylococcus aureus [15] = test: Bactericidal activity against methicillin-sensitive Staphylococcus aureus ATCC 6538 incubated fo 18 hrs followed by re-plating on tryptic soy agar plates at 37 degC for 18 hrs by broth microdilution assay; assay type: functional; details: ATCC 6538, 18 h
Staphylococcus aureus [16] = test: Bactericidal activity against methicillin-sensitive Staphylococcus aureus NRS107 incubated fo 18 hrs followed by re-plating on tryptic soy agar plates at 37 degC for 18 hrs by broth microdilution assay; assay type: functional; details: NRS107, 18 h
Staphylococcus aureus [17] = test: Bactericidal activity against methicillin-resistant Staphylococcus aureus NRS119 incubated fo 18 hrs followed by re-plating on tryptic soy agar plates at 37 degC for 18 hrs by broth microdilution assay; assay type: functional; details: NRS119, 18 h
Staphylococcus aureus [18] = test: Bactericidal activity against methicillin-resistant Staphylococcus aureus NRS123 USA400 incubated fo 18 hrs followed by re-plating on tryptic soy agar plates at 37 degC for 18 hrs by broth microdilution assay; assay type: functional; details: NRS123 USA400, 18 h
Staphylococcus aureus [19] = test: Bactericidal activity against methicillin-resistant Staphylococcus aureus NRS384 USA300 incubated fo 18 hrs followed by re-plating on tryptic soy agar plates at 37 degC for 18 hrs by broth microdilution assay; assay type: functional; details: NRS384 USA300, 18 h
Staphylococcus aureus [20] = test: Bactericidal activity against methicillin-resistant Staphylococcus aureus NRS385 incubated fo 18 hrs followed by re-plating on tryptic soy agar plates at 37 degC for 18 hrs by broth microdilution assay; assay type: functional; details: NRS385, 18 h
Staphylococcus aureus [21] = test: Bactericidal activity against methicillin-resistant Staphylococcus aureus NRS386 incubated fo 18 hrs followed by re-plating on tryptic soy agar plates at 37 degC for 18 hrs by broth microdilution assay; assay type: functional; details: NRS386, 18 h
Staphylococcus aureus [22] = test: Bactericidal activity against vancomycin-resistant Staphylococcus aureus VRS10 incubated fo 18 hrs followed by re-plating on tryptic soy agar plates at 37 degC for 18 hrs by broth microdilution assay; assay type: functional; details: VRS10, 18 h
Staphylococcus aureus [23] = test: Bactericidal activity against vancomycin-resistant Staphylococcus aureus VRS12 incubated fo 18 hrs followed by re-plating on tryptic soy agar plates at 37 degC for 18 hrs by broth microdilution assay; assay type: functional; details: VRS12, 18 h
[24] = system: Staphylococcus epidermidis; test: Bactericidal activity against methicillin-resistant Staphylococcus epidermidis NRS101 incubated fo 18 hrs followed by re-plating on tryptic soy agar plates at 37 degC for 18 hrs by broth microdilution assay; assay type: functional; details: NRS101, 18 h
Listeria monocytogenes [25] = test: Bactericidal activity against Listeria monocytogenes ATCC 19111 incubated fo 18 hrs followed by re-plating on tryptic soy agar plates at 37 degC for 18 hrs by broth microdilution assay; assay type: functional; details: ATCC 19111, 18 h
Staphylococcus aureus [26] = test: Inhibition of biofilm formation in methicillin-resistant Staphylococcus aureus NRS384 USA300 after 24 hrs by crystal violet staining-based spectrophotometric analysis
Staphylococcus aureus [27] = test: Inhibition of biofilm formation in methicillin-resistant Staphylococcus aureus NRS384 USA300 at 1 time MIC after 24 hrs by crystal violet staining-based spectrophotometric analysis relative to control; set-up: scale not given: the % may be the effect or the level left
Staphylococcus aureus [28] = test: Inhibition of biofilm formation in methicillin-resistant Staphylococcus aureus NRS384 USA300 at 2 times MIC after 24 hrs by crystal violet staining-based spectrophotometric analysis relative to control; set-up: scale not given: the % may be the effect or the level left
Enterococcus faecium [29] = test: Bactericidal activity against vancomycin-resistant Enterococcus faecium ATCC 700221 incubated fo 18 hrs followed by re-plating on tryptic soy agar plates at 37 degC for 18 hrs by broth microdilution assay; details: ATCC 700221, 18 h

Work on `Cc1nc(-c2ccc(C(C)(C)C)cc2)sc1-c1ccnc(NC(=N)N(C)C)n1` yielded an MIC [1] of 8 µg/mL (≈ 20.3 µM), an MIC (Staphylococcus aureus [2]) of 1.17 µg/mL (≈ 2.97 µM) and an MIC (Enterococcus faecalis) of 8 µg/mL (≈ 20.3 µM). For the same compound, the MIC (Staphylococcus aureus [3]) was 8 µg/mL (≈ 20.3 µM), the MIC (Staphylococcus aureus [4]) was 8 µg/mL (≈ 20.3 µM) and the MIC (Staphylococcus aureus [5]) was 8 µg/mL (≈ 20.3 µM). For the same compound, the MIC (Staphylococcus aureus [6]) was 8 µg/mL (≈ 20.3 µM), the MIC (Staphylococcus aureus [7]) was 8 µg/mL (≈ 20.3 µM) and the MIC (Staphylococcus aureus [8]) was 8 µg/mL (≈ 20.3 µM). For the same compound, the MIC (Staphylococcus aureus [9]) was 8 µg/mL (≈ 20.3 µM), the MIC (Staphylococcus aureus [10]) was 8 µg/mL (≈ 20.3 µM) and the MIC (Staphylococcus aureus [11]) was 8 µg/mL (≈ 20.3 µM). The MIC (Enterococcus faecium [12]) was 8 µg/mL (≈ 20.3 µM), the MIC (Listeria monocytogenes [13]) was 8 µg/mL (≈ 20.3 µM) and the Activity (Staphylococcus aureus [14]) was “Active”. The Activity (Caco-2) was “Toxic”, the MBC (Staphylococcus aureus [15]) was 8 µg/mL (≈ 20.3 µM) and the MBC (Staphylococcus aureus [16]) was 8 µg/mL (≈ 20.3 µM). It also gave an MBC (Staphylococcus aureus [17]) of 8 µg/mL (≈ 20.3 µM), an MBC (Staphylococcus aureus [18]) of 8 µg/mL (≈ 20.3 µM) and an MBC (Staphylococcus aureus [19]) of 8 µg/mL (≈ 20.3 µM). It also gave an MBC (Staphylococcus aureus [20]) of 8 µg/mL (≈ 20.3 µM), an MBC (Staphylococcus aureus [21]) of 8 µg/mL (≈ 20.3 µM) and an MBC (Staphylococcus aureus [22]) of 8 µg/mL (≈ 20.3 µM). For the same compound, the MBC (Staphylococcus aureus [23]) was 8 µg/mL (≈ 20.3 µM), the MBC [24] was 8 µg/mL (≈ 20.3 µM) and the MBC (Listeria monocytogenes [25]) was 8 µg/mL (≈ 20.3 µM). The inhibition (Staphylococcus aureus [26]) was “Dose-dependent effect”, the Activity (Staphylococcus aureus [27]) was 35.5% and the Activity (Staphylococcus aureus [28]) was 48.2%. The MBC (Enterococcus faecium [29]) was 16 µg/mL (≈ 40.6 µM).
